# Measured values collected from several papers.
# Each line is one published result; the experiments were not run side by side. pIC50: −log10 of the molar value.
# Cell line: NCI-H460
# Observed: cell growth or viability
Compound,method,time,endpoint,result
COc1cc(N(C)CCN(C)C)c(NC(=O)C=C(C)C)cc1Nc1nc(N2CCc3sccc3C2)c2sccc2n1,MTT,,pIC50,6.27
O=C(O)/C=C/c1ccc(O)cc1,MTT,,pIC50,< 4.30
COc1cc(CNC(=O)CCCC/C=C/C(C)C)ccc1OCc1cn(-c2ccc(C(F)(F)F)cc2)nn1,SRB,,pIC50,5.18
Oc1ccc(C/C=C(/COCc2ccccc2)c2ccc(OCc3ccccc3)cc2)cc1,MTT,24 h,IC50,27.9 µg/mL
CCC(=O)Nc1cc(Nc2nc(N3CCc4sccc4C3)c3cccnc3n2)c(OC)cc1N(C)C,MTT,,pIC50,5.31
CC(=O)c1ccc(N=Nc2c(C(=O)O)cc(O)c(O)c2O)cc1,MTT,,pIC50,4.87
CCC(=O)Nc1cc(Nc2nc(N3CCc4sccc4C3)c3cccnc3n2)c(OC)cc1N1CCSCC1,MTT,,pIC50,4.84
O=c1[nH]cc(F)c(=O)[nH]1,MTT,48 h,pIC50,4.37
Cc1cccc(-n2ncc(Br)c(Br)c2=O)c1,resazurin,96 h,pIC50,5.84
COc1cc([C@@H]2c3cc4c(cc3[C@@H](O[C@@H]3O[C@@H]5CO[C@@H](C)O[C@H]5[C@H](O)[C@H]3O)[C@H]3COC(=O)[C@H]23)OCO4)cc(OC)c1O,MTT,72 h,pIC50,6.08
CCC(=O)Nc1cc(Nc2nc(N3CCOCC3)c3sccc3n2)c(OC)cc1N(C)CCN(C)C,MTT,,pIC50,< 4.30
COc1cc(/C=C/Cc2ccc(O)c(OC)c2)ccc1O,MTT,24 h,IC50,17.5 µg/mL
CCC(=O)Nc1cc(Nc2nc(N3CCc4sccc4C3)c3cccnc3n2)c(OC)cc1N1CCC(N(C)C)CC1,MTT,,pIC50,5.61
CC(=O)c1ccc(/N=N/c2cc(/C=C/C(=O)O)ccc2O)cc1,MTT,,pIC50,< 4.30
C=C(Cl)C(=O)Nc1cc(Nc2nc(Nc3cnn(C)c3)c3sccc3n2)c(OC)cc1N(C)CCN(C)C,MTT,,pIC50,5.49
C#Cc1cccc(Nc2ncnc3cc(OCCOC)c(OCCOC)cc23)c1,MTT,,pIC50,7.40
OCC(CCc1ccc(O)cc1)c1ccc(O)cc1 (centres unmarked),MTT,24 h,IC50,55 µg/mL
COc1cc(CNC(=O)CCCC/C=C/C(C)C)ccc1OCc1cn(-c2ccc(C#N)cc2)nn1,SRB,,pIC50,5.26
O=c1[nH]cc(S(=O)(=O)Nc2cccc(-c3nnc(-c4cccc(Cl)c4)o3)c2)c(=O)[nH]1,MTT,24 h,pIC50,5.55
O=C1NCCc2[nH]c(-c3ccncc3)cc21,,,pIC50,5.00
C=CC(=O)Nc1cc(Nc2nc(N3CCc4sccc4C3)c3cccnc3n2)c(OC)cc1N(C)CCN(C)C,MTT,,pIC50,5.25
COC/C(=C/Cc1ccc(OC)cc1)c1ccc(OC)cc1,MTT,24 h,IC50,75.4 µg/mL
COc1cc(Nc2nccc(-c3cnn4nc(OC)ccc34)n2)cc(C(F)(F)F)c1,ATP luminescence,,pIC50,6.48
CCN1CCN(Cc2ccc(Nc3ncc(F)c(-c4cc(F)c5nc(C)n(C(C)C)c5c4)n3)nc2)CC1,CCK-8,,pIC50,6.02
C=CC(=O)Nc1cc(Nc2nccc(-c3cn(C)c4ccccc34)n2)c(OC)cc1N(C)CCN(C)C,MTT,,pIC50,5.71
C(/Cc1ccc(OCc2ccccc2)cc1)=C(\COCc1ccccc1)c1ccc(OCc2ccccc2)cc1,MTT,24 h,IC50,48.3 µg/mL
CC(=O)O[C@H]1CC[C@]2(C)[C@H]3CC=C4[C@@H]5CC(C)(C)CC[C@]5(C)CC[C@@]4(C)[C@]3(C)CC[C@H]2C1(C)C,,48 h,pIC50,4.97
COc1cc(C/C=C/c2ccc(O)cc2)ccc1O,MTT,24 h,IC50,19.9 µg/mL
COc1ccc(-c2cc(=O)c3c(O)c(OC)c(OC)cc3o2)cc1O,,48 h,pIC50,4.43
